Experimental data collected from several papers.
Lines come from different studies, so protocols differ.

SMILES	cell line	assay	setting	IC50 [µM]
C/C=C1\NC(=O)[C@H]2CSSCC/C=C/[C@H](CC(=O)N[C@H](C(C)C)C(=O)N2)OC(=O)[C@H](C(C)C)NC1=O	MP46	cell growth or viability, ATP luminescence	72 h	0.00127
COc1ccc(Nc2ncnc3c2ncn3Cc2ccc(C(=O)Nc3ccccc3N)cc2)cc1	THP-1	cell growth or viability, MTT	72 h	0.93
CCNC(=O)c1cc2c(-c3cc(C(C)(C)O)ccc3Oc3c(C)cc(F)cc3C)cn(C)c(=O)c2[nH]1	MP46	cell growth or viability, ATP luminescence	72 h	56600
CONC(=O)c1cccc2c1cc(C)n2-c1nc2c(c(NCc3ccccc3)n1)CCCN2	SW-620	cell growth or viability	72 h	2.3
c1ccc(Oc2ccc(Nc3c4c(nc5ccccc35)CCC4)cc2)cc1	THP-1	cell growth or viability	72 h	18.3
C[C@H]1C[C@H]2[C@@H]3CCC4=CC(=O)C=C[C@]4(C)[C@H]3C(=O)C[C@]2(C)[C@@]1(O)C(=O)CO	HepaRG	reactive oxygen species, inhibitor	16 h	5.27
COc1cc([C@@H]2c3cc4c(cc3[C@H](O)[C@H]3COC(=O)[C@H]23)OCO4)cc(OC)c1OC	MP46	cell growth or viability, ATP luminescence	72 h	0.00656
COc1cc([C@@H]2c3cc4c(cc3[C@@H](O[C@@H]3O[C@@H]5CO[C@@H](C)O[C@H]5[C@H](O)[C@H]3O)[C@H]3COC(=O)[C@H]23)OCO4)cc(OC)c1O	CAPAN-1	cell growth or viability, MTS	72 h	0.24
COc1cc(C2C3=C(COC3=O)N(CCO)c3cc4c(cc32)CCC4)cc(OC)c1OC (centres unmarked)	SUM159	cell growth or viability, ATP luminescence	48 h	0.24
Cc1cc2c(C(N)=O)cccc2n1-c1nc2c(c(NCc3ccccc3)n1)CCCN2	SW-620	cell growth or viability	72 h	0.6
O=c1cc(OCc2cc(-c3ccc(C(F)(F)F)cc3)no2)c2ccccc2o1	CAPAN-1	cell growth or viability, MTS	72 h	> 100
CC(=O)N1c2ccc(-c3ccc(C(=O)O)cc3)cc2[C@H](Nc2ccc(Cl)cc2)C[C@@H]1C	MP46	cell growth or viability, ATP luminescence	72 h	0.104
O=P1(C2CCCCC2)CCCCC1	SW-620	cell growth or viability, MTT	72 h	16.1
c1ccc(-c2cc(CNc3cccc4cccnc34)on2)cc1	CAPAN-1	cell growth or viability, MTS	72 h	11.4
COC(=O)Nc1nc2ccc(C(=O)c3cccs3)cc2[nH]1	HepaRG	reactive oxygen species, inhibitor	16 h	9.61
O=C(CSc1nc2ccccc2s1)N/N=C/c1ccc(OCC(=O)Nc2cccc(Cl)c2)cc1	CAPAN-1	cell growth or viability, MTS	72 h	18.2

SMILES	cell line	assay	setting	IC50 [µM]
COc1ccc(-c2nc(N3CCOCC3)c3sc(CN(C)c4ncc(C(=O)NO)cn4)cc3n2)cn1	MP46	cell growth or viability, ATP luminescence	72 h	0.00928
O=P1(c2ccccc2)CCCCC1	SW-620	cell growth or viability, MTT	72 h	> 100
Cc1[nH]c2ccccc2c1CCNCc1ccc(/C=C/C(=O)NO)cc1	MP46	cell growth or viability, ATP luminescence	72 h	0.0277
c1ccc(-c2cc(CNc3cccc4cccnc34)on2)nc1	CAPAN-1	cell growth or viability, MTS	72 h	13.1
CC1(P2(=O)CCCCC2)CCCCC1	SW-620	cell growth or viability, MTT	72 h	> 100
O=C(NO)c1ccc(Cn2cnc3c(Nc4ccc(F)c(Cl)c4)ncnc32)cc1	THP-1	cell growth or viability, MTT	72 h	1.61
O=c1cc(OCc2cc(-c3ccc(Cl)cc3Cl)no2)c2ccccc2o1	CAPAN-1	cell growth or viability, MTS	72 h	80.1
O=C(CSc1nc2ccccc2s1)N/N=C/c1ccc(OCC(=O)Nc2cccc([N+](=O)[O-])c2)cc1	CAPAN-1	cell growth or viability, MTS	72 h	4.25
FC(F)(F)c1cc(OCc2cc(-c3ccccc3)no2)c2ccccc2n1	CAPAN-1	cell growth or viability, MTS	72 h	7.4
Nc1ccccc1NC(=O)c1ccc(Cn2cnc3c(Nc4ccc(Br)cc4F)ncnc32)cc1	THP-1	cell growth or viability, MTT	72 h	0.41
FC(F)(F)c1ccc(-c2cc(COc3cc(C(F)(F)F)nc4ccccc34)on2)cc1	CAPAN-1	cell growth or viability, MTS	72 h	> 100
Nc1ccccc1NC(=O)c1ccc(Cn2cnc3c(Nc4ccc(Cl)cc4)ncnc32)cc1	THP-1	cell growth or viability, MTT	72 h	0.48
N#Cc1ccc(-c2cc(CNc3cccc4cccnc34)on2)cc1	CAPAN-1	cell growth or viability, MTS	72 h	13.1
Cc1cccc(C)c1NC(=O)CN1CCCC1=O	HepaRG	reactive oxygen species, inhibitor	16 h	5.93
COc1nnc2ccc(N3CCC(c4ccc(OCCN5CCN(C)C(=O)[C@H]5C)cc4)CC3)nn12	MP46	cell growth or viability, ATP luminescence	72 h	0.0683
FC(F)(F)c1ccc(-c2cc(CNc3cccc4cccnc34)on2)cc1	CAPAN-1	cell growth or viability, MTS	72 h	19.9
